Assay outcomes (PubChem)
Hep lipid drop: inhibitors of hepatocyte lipid droplet formation, primary screen, imaging, high-throughput imaging, BODIPY stain. AML12 mouse hepatocytes, oleate lipid droplets. AID 1656, 2009. inhibition, % at 6.5 µM. actives 0.4% (n = 240,000);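 active means lipid droplet intensity inhibited by at least 50%, with more than 500 cells counted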
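System: AML12 hepatocytes (mouse). Probe or stimulus: oleic acid at 100 µM to induce lipid droplet formation. Times: overnight treatment with compound plus oleate. Detection: Image-based BODIPY and DAPI two-channel analysis. Evaluation: percent inhibition of filter-corrected integrated lipid droplet intensity per well.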
pCIP destab: p/CIP-EGFP fusion destabilizers, primary screen, fluorescence, F442A cells. decrease of EGFP signal, % at 10 µM. actives 0.01% (n = 290,000). Q05BA5. 16 h;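 active means EGFP signal decrease of at least 30% at 10 µM or well 3 SD below plate mean, unless failing retest; inactive means the rest, including hits failing retest or dose response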
Target sequence (Q05BA5 1-1403): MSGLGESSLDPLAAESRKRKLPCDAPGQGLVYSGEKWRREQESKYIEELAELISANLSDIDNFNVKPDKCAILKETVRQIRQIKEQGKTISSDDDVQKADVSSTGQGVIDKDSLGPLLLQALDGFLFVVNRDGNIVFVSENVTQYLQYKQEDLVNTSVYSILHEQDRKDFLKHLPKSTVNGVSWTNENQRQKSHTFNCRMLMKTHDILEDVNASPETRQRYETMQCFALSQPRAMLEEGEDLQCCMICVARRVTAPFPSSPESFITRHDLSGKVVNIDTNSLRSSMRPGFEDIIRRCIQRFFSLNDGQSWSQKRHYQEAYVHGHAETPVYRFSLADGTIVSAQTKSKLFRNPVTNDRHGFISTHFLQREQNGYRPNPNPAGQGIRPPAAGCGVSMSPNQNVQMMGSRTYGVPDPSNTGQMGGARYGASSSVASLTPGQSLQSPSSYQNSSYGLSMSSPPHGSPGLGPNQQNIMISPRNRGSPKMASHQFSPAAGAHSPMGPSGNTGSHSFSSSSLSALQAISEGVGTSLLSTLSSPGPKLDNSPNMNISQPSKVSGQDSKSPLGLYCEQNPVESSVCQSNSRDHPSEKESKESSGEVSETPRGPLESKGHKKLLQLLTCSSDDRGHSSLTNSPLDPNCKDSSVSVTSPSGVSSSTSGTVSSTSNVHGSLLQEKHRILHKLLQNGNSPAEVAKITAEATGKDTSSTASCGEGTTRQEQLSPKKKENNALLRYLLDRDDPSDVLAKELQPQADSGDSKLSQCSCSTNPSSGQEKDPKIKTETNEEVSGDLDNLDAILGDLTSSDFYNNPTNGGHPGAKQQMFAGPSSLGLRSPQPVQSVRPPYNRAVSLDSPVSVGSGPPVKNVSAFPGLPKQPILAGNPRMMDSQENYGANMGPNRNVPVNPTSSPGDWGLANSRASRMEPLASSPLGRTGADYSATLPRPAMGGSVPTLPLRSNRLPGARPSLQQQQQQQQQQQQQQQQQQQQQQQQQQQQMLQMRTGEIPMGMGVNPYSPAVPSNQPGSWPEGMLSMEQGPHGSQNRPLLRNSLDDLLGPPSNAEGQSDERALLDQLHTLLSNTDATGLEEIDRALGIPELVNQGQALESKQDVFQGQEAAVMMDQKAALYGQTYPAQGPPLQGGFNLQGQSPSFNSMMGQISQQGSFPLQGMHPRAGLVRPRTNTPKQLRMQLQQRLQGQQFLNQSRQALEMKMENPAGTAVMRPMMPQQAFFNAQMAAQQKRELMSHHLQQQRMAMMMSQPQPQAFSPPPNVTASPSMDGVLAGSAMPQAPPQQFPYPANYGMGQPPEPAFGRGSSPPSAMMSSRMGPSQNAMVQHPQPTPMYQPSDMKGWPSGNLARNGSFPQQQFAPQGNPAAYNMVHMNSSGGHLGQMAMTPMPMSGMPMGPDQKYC
MDM2 E3 inh: MDM2-luciferase reporter signal enhancers, primary screen, MDM2 E3 ligase inhibitor project, cell-based, luminescence, 1536-well; E3 ubiquitin-protein ligase Mdm2 (Homo sapiens), Q00987; cell-based MDM2 ubiquitination luciferase reporter, 2 h; 0 = plate control, 100 = twice control, blank-subtracted; signal enhancement, % at 5 µM; actives 0.11% (n = 210,000);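 active means signal enhancement of 30% or more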;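 further: luminescence tracks abundance of the self-degrading MDM2-luciferase fusion protein; higher signal means inhibition of MDM2 E3 ligase activity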
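System: stable MDM2–luciferase fusion reporter cells / Input: 2000 cells seeded into each well / Schedule: 4 h settle plus 2 h compound, 37 °C / Compound: single-point 5 µM / Buffer or medium: cells held in DMEM / Benchmarks: control and blank well means / Evaluation: percent signal gain over controls, blank-subtracted / Measured by: luciferase luminescence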
Hep lipid conf: hepatocyte lipid droplet accumulation inhibitors, confirmation, imaging, AML12 mouse hepatocytes, single concentration, high-content; shares compounds with Hep lipid drop; BODIPY lipid droplet imaging; droplets induced with 100 µM oleic acid; inhibition, % at 5.2 µM; actives 65% (n = 870);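 active means inhibition of lipid droplet metric at least 50%, with more than 300 cells in each of four replicates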;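 further: plate controls were DMSO with oleic acid for no effect and 5 µM Triacsin-C for full effect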
AML12 cytotox: AML12 hepatocyte cytotoxicity, counter-screen for hepatic lipid droplet formation project, imaging, DAPI nuclear morphology imaging | actives 3% (n = 870) | AML12 mouse hepatocytes; active compounds read high; cells fed 100 µM oleate overnight | AID 463200, 2010 | z-score at 5 µM | shares compounds with Hep lipid drop; in the data active means z-score above about 6.3;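 further: compound exposure lasted overnight at 37 °C before fixation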
AML12 tox conf: AML12 hepatocyte cytotoxicity, confirmation, cytotoxicity control for hepatic lipid droplet formation project, cell-based, single concentration; shares compounds with Hep lipid drop; AML12 mouse hepatocyte viability, ATP luminescence; cells loaded with 100 µM oleic acid; cytotoxicity, % at 50 µM; 530 tested, under 10 active; AID 463219, 2010;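 active means cytotoxicity above 50% in each of four replicates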;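 further: compound exposure lasted overnight at 37 °C before the ATP read; 0% = DMSO-treated cells and 100% = wells with no cells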
* = called active by the depositor; / = no result shown. Only a selection was taken, and hits are over-represented in it overall.

SMILES | Hep lipid drop | pCIP destab | MDM2 E3 inh | Hep lipid conf | AML12 cytotox | others
Cn1nc(-c2ccccc2)cc1NC(=O)c1cccs1 | -15 | -12 | 10 | / | /
O=C(CC1NCCc2ccccc21)Nc1ccc(Cl)cc1 (centres undefined) | / | 3 | 10 | / | /
CCOC(=O)C(NC(=O)NCc1ccccc1)(OCC)C(F)(F)F (centres undefined) | -1 | -14 | -3 | / | /
COc1ccc(Br)c(C(=O)N2CCN(S(=O)(=O)c3cccs3)CC2)c1 | 4 | -8 | / | / | /
Oc1[nH]c2ccc(Br)cc2c1N=NC(=S)N1CCOCC1 | / | -13 | 14 | / | /
N=c1scc(-c2ccccc2)n1/N=C/c1ccco1 | 54* | -4 | -4 | 26 | -0.56
COc1nc(NCCc2ccc(OC)c(OC)c2)nc(Nc2ccccc2)n1 | -2 | -4 | / | / | /
Cc1ccc(S(=O)(=O)N(C)C)cc1NC(=S)Nc1ccc2cn[nH]c2c1 | 56* | 0 | 2 | 25 | -0.93
CCOc1ccc(CCNC(=O)c2nccnc2C(=O)O)cc1OCC | 4 | 2 | / | / | /
C(=N/n1c2ccccc2c2ccccc21)/c1ccco1 | -1 | -1 | 5 | / | /
C=C(C)[C@@H]1CC[C@]2(C(=O)O)CC[C@]3(C)C(CCC4[C@@]5(C)CC[C@H](O)C(C)(C)C5CC[C@]43C)C12 (some centres undefined) | 58* | 5 | / | 20 | 0.66
CCCCCC(O)(c1ccc(OC)cc1)C(CN1CCOCC1)c1ccccc1 (centres undefined) | 30 | -1 | / | / | /
COC(=O)c1ccc(C(=O)N2CCCC(N3CCN(c4ccccc4)CC3)C2)nc1 (centres undefined) | -10 | -3 | / | / | /
CCOC(=O)CSCC(=O)N1CCC(Cc2ccccc2)CC1 | -7 | -13 | / | / | /
O=C(NCc1cccs1)C1CCC(CNS(=O)(=O)c2ccccc2)CC1 (centres undefined) | -8 | -43 | -6 | / | /
CCOC(=O)n1cc(-c2cnc(CNC(=O)C(C)(c3ccccc3)c3ccccc3)o2)c2ccccc21 | 59* | -3 | / | 90* | 0.61
CCOc1ccc(CCNC(=O)COC(=O)Cn2cnc3ccccc3c2=O)cc1OCC | 0 | -7 | -3 | / | /
Cc1cc(C)c(S(=O)(=O)N2CCOC2CNC(=O)C(=O)NCCc2c[nH]c3ccccc23)c(C)c1 (centres undefined) | 76* | 6 | / | 77* | -1 | AML12 tox conf=10
O=C(c1cccc(S(=O)(=O)Nc2cccc(C(F)(F)F)c2)c1)N1CCOCC1 | -5 | 0 | -12 | / | /
CCOc1ccc(CCNC(=O)c2c(C)nn(-c3ccccc3)c2Cl)cc1OCC | 52* | 0 | / | 72* | -0.47 | AML12 tox conf=8
CCCC1O[C@@H]2C[C@H]3[C@@H]4CCC5=CC(=O)C=C[C@]5(C)[C@H]4[C@@H](O)C[C@]3(C)[C@]2(C(=O)CO)O1 (some centres undefined) | 118* | 2 | / | 113* | 2.3 | AML12 tox conf=22
O=C(O)CCC(=O)Nc1nnc(C(F)(F)F)s1 | / | 7 | -4 | / | /
O=C(COc1ccccc1)N=C1SC2CS(=O)(=O)CC2N1c1ccc(F)cc1 (centres undefined) | -28 | -6 | / | / | /
Cc1nnnn1CC(=O)Nc1ccccc1[N+](=O)[O-] | -8 | -2 | 7 | / | /
CC1(C)c2ssc(=S)c2-c2ccccc2N1C(=O)CSC1=NCCS1 | / | -10 | -6 | / | /
SMILES | Hep lipid drop | pCIP destab | MDM2 E3 inh | Hep lipid conf | AML12 cytotox | others
C=CCSc1n[nH]c(-c2ccc(OCCCC)cc2)n1 | 54* | -7 | -12 | 98* | 0.3 | AML12 tox conf=13
COc1ccc(CCN2C(=O)CC(N3CCOCC3)C2=O)cc1OC (centres undefined) | 51* | -11 | 0 | 25 | -0.31
CCCC(=O)Nc1c2c(nc3ccccc13)N(c1ccccc1)CC2 | 52* | -8 | 4 | 44 | 0.44
CCCC(=O)Oc1ccc(-c2nccc(C(OC)OC)n2)cc1 | 10 | -12 | 1 | / | /
CCOC(=O)/C=C/C(=O)Nc1cccc([N+](=O)[O-])c1 | 11 | -1 | -4 | / | /
COCC1CCCCN1C(=O)c1cccc(OC2CCN(S(C)(=O)=O)CC2)c1 (centres undefined) | 3 | 4 | / | / | /
CCCCCC(O)(c1ccc(OCC)cc1)C(CN1CCOCC1)c1ccccc1 (centres undefined) | 54* | -10 | / | 73* | 0.22 | AML12 tox conf=-8
Cc1cc2nc3c(=O)n(C4CCCCC4)c(=O)[nH]c3nc2cc1N | 0 | -6 | -58 | / | /
CCC(C)Oc1cc(-c2ccnc(Nc3cccc(Cl)c3)n2)ccn1 (centres undefined) | -10 | 4 | 5 | / | /
COc1ccc(C)cc1NC(=O)C/C(C)=N/NC(=O)Cc1cccc2ccccc12 | 72* | -4 | / | 70* | -0.61 | AML12 tox conf=11
COc1ccc(C(=O)CC(Nc2ccc([N+](=O)[O-])cc2)c2ccc(Cl)cc2)cc1 (centres undefined) | -18 | 2 | -8 | / | /
CCCCN(C)CCCNC(=O)c1cn(CC)c2ccc(S(=O)(=O)N3CCOCC3)cc2c1=O | -12 | 1 | / | / | /
O=Nc1c(-c2c(O)[nH]c3cc(Br)ccc23)[nH]c2ccccc12 | 75* | -9 | / | 112* | 2.5 | AML12 tox conf=67*
Cc1ccc(C(=O)N2CCN(c3ncccn3)CC2)cc1 | 0 | -2 | / | / | /
Cc1noc(C)c1COc1cccc(C(=O)NC(C)(C)C)c1 | -17 | -6 | 0 | / | /
Cc1sc(NC(=O)Cc2ccc3c(c2)OCO3)nc1-c1ccc2c(c1)CCN2C(=O)c1ccc(F)cc1 | 34 | -2 | 9 | / | /
CCCCSCCCNC(=O)c1ccc2c(c1)N(CC)C(=O)c1ccccc1S2=O (centres undefined) | 60* | -6 | / | 88* | 0.053 | AML12 tox conf=14
COC(=O)c1ccc(-c2noc(CN(Cc3ccncc3)CC3CCCO3)n2)cc1 (centres undefined) | 6 | -10 | 18 | / | /
COc1ccc(CN2CCN(C3CCC3)CC2CCO)c(F)c1 (centres undefined) | 1 | 2 | / | / | /
Cc1cc(C)cc(C(=O)NC(CC(N)=O)c2ccc(N3CCCCCC3)c([N+](=O)[O-])c2)c1 (centres undefined) | 20 | -8 | / | / | /
CCCN(CCC)CCCNC(=O)c1ccc2c(c1)N(CC)C(=O)c1ccccc1S2=O (centres undefined) | / | -18 | -16 | / | /
Cc1c(O)ccc(/C=N/Nc2nc(-c3cccnc3)nc3ccccc23)c1O | 52* | -11 | -26 | 81* | 11*
CCn1cc(C(=O)NCCCN2CCCC(C)C2)c(=O)c2cc(S(=O)(=O)N3CCOCC3)ccc21 (centres undefined) | 0 | -12 | / | / | /
Cc1ccccc1C(=O)NC1CC2CCCC(C1)N2Cc1ccc(Cl)cc1 (centres undefined) | 0 | -4 | / | / | /
O=C(CSc1nc(-c2ccco2)cc(C(F)(F)F)n1)NN1CCOCC1 | 18 | -16 | / | / | /
CCc1ccccc1NC(=O)C1=CC(c2cccs2)=NS(=O)(=O)N1C | 72* | 5 | / | 105* | -0.14 | AML12 tox conf=18
